# Measurements published in ChEMBL document CHEMBL1131142 (J Med Chem, 1998).
# Activity calls are given as the source filed them. No cut-off for these calls is given here.
# What was measured:
# [1] = target: Aldo-keto reductase family 1 member B1 (Sus scrofa, UniProt P80276); assay: In vitro inhibitory activity against aldose reductase in porcine lens.
# Procedure, shortened: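 Partially purified porcine lens AR: lens homogenate in 250 mM phosphate pH 7.4 with 2 mM mercaptoethanol, 20000g supernatant, 40-60% ammonium sulfate cut. Assay mix: 100 mM phosphate pH 6.5, 0.2 mM NADPH, 1.5 mM DL-glyceraldehyde, 0.4 M Li2SO4, 7.0 mU/mL enzyme; 37 °C; A340 decrease over 1 min. IC50 read graphically from log concentration-inhibition curve.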
# Rattus norvegicus [2] = assay: Tested in vivo for inhibition of sorbital accumulation in the sciatic nerve of streptozotocin- induced diabetic rat;NS=No significant inhibition at 100 mg/kg; format: functional, organism-based; parameters: dose 100 mg/kg
# Rattus norvegicus [3] = assay: Tested in vivo for inhibition of sorbital accumulation in the sciatic nerve of streptozotocin- induced diabetic rat; % Inhibition at 30 mg/kg; format: functional
# Rattus norvegicus [4] = species: Rattus norvegicus; assay: Dose required for inhibition of sorbital accumulation in the sciatic nerve of streptozotocin- induced diabetic rat.; format: functional
# Procedure, shortened: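 Oral dosing of streptozotocin-diabetic rats once daily for 5 days; sciatic nerve taken 4 h after final dose. Nerve sorbitol assayed fluorometrically via sorbitol dehydrogenase-generated NADH (ex 365/em 430 nm).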
# Rattus norvegicus [5] = assay: Compound tested in vivo for inhibition of sorbital accumulation in the sciatic nerve of streptozotocin- induced diabetic rat; No significant inhibition at 1 mg/kg; format: functional, organism-based; parameters: dose 1 mg/kg
# Rattus norvegicus [6] = assay: Compound tested in vivo for inhibition of sorbital accumulation in the sciatic nerve of streptozotocin- induced diabetic rat; No significant inhibition at 100 mg/kg; format: functional, organism-based; parameters: dose 100 mg/kg
# Rattus norvegicus [7] = assay: Tested in vivo for inhibition of sorbital accumulation in the sciatic nerve of streptozotocin- induced diabetic rat; % Inhibition at 100 mg/kg; format: functional
# Rattus norvegicus [8] = assay: Compound tested in vivo for inhibition of sorbital accumulation in the sciatic nerve of streptozotocin- induced diabetic rat; % Inhibition at 1 mg/Kg; format: functional
# Rattus norvegicus [9] = assay: Compound tested in vivo for inhibition of sorbital accumulation in the sciatic nerve of streptozotocin- induced diabetic rat; No significant inhibition at 30 mg/kg; format: functional, organism-based; parameters: dose 30 mg/kg
Compound,IC50 [1],inhibition in vivo at 30 mg/kg (Rattus norvegicus [3]),also measured
O=C(O)CCC1C(=O)NC(=O)c2cccn21 (configuration not stated),> 10000 nM,,inhibition (Rattus norvegicus [2]): inactive
O=C1CC2(C(=O)N1)C(=O)N(Cc1ccc([N+](=O)[O-])cc1)C(=O)c1cccn12 (configuration not stated),,102%,ED50 (Rattus norvegicus [4]): 10.8 mg/kg/day
CC(C)N1C(=O)c2cccn2C(CCC(=O)O)C1=O (configuration not stated),> 10000 nM,,inhibition (Rattus norvegicus [2]): inactive
O=C1CC2(C(=O)N1)C(=O)N(Cc1ccc(Br)cc1F)C(=O)c1cc(Br)c(Br)n12 (configuration not stated),52 nM,,inhibition (Rattus norvegicus [5]): inactive
COc1ccc(CN2C(=O)c3cccn3C3(CC(=O)NC3=O)C2=O)cc1 (configuration not stated),,46.7%,
O=C1CC2(C(=O)N1)C(=O)N(Cc1ccc(Cl)cc1F)C(=O)c1cccn12 (configuration not stated),,110%,ED50 (Rattus norvegicus [4]): 0.74 mg/kg/day
O=C1CC2(C(=O)N1)C(=O)N(Cc1ccccc1)C(=O)c1cccn12 (configuration not stated),,69.1%,
O=C(O)CC1C(=O)N(Cc2ccc(Cl)c(Cl)c2)C(=O)c2cccn21 (configuration not stated),131 nM,,inhibition (Rattus norvegicus [6]): inactive
O=C(O)CC1C(=O)N(Cc2ccc(Br)cc2F)C(=O)c2cccn21 (configuration not stated),165 nM,,inhibition (Rattus norvegicus [2]): inactive
CN1C(=O)c2cccn2C(CC(=O)O)C1=O (configuration not stated),> 10000 nM,,inhibition in vivo at 100 mg/kg (Rattus norvegicus [7]): 12.8%
O=C1CC2(C(=O)N1)C(=O)N(Cc1ccc(Br)cc1F)C(=O)c1cc(Cl)cn12 (configuration not stated),,,inhibition in vivo at 1 mg/kg (Rattus norvegicus [8]): 23%
CC(=O)c1cc2n(c1)C1(CC(=O)NC1=O)C(=O)N(Cc1ccc(Br)cc1F)C2=O (configuration not stated),210 nM,,inhibition in vivo at 1 mg/kg (Rattus norvegicus [8]): 26.6%
COc1ccc(CN2C(=O)c3cccn3C3(CC(=O)NC3=O)C2=O)c(OC)c1 (configuration not stated),350 nM,,inhibition (Rattus norvegicus [9]): inactive
O=C1CC2(C(=O)N1)C(=O)N(Cc1ccc(F)cc1F)C(=O)c1cccn12 (configuration not stated),,98%,ED50 (Rattus norvegicus [4]): 5.4 mg/kg/day
O=C1CC2(C(=O)N1)C(=O)N(Cc1ccc(Br)cc1F)C(=O)c1ccc(Br)n12 (configuration not stated),,,inhibition (Rattus norvegicus [5]): inactive
O=C1C[C@]2(C(=O)N1)C(=O)N(Cc1ccc(Br)cc1F)C(=O)c1cccn12,190 nM,,ED50 (Rattus norvegicus [4]): > 100 mg/kg/day
O=C1CC2(C(=O)N1)C(=O)N(Cc1ccc(Cl)cc1)C(=O)c1cccn12 (configuration not stated),38 nM,105%,ED50 (Rattus norvegicus [4]): 1.5 mg/kg/day
O=C(O)CCC1C(=O)N(Cc2ccc(Br)cc2F)C(=O)c2cccn21 (configuration not stated),803 nM,,inhibition (Rattus norvegicus [2]): inactive
CC(C)N1C(=O)c2cccn2C(CC(=O)O)C1=O (configuration not stated),> 10000 nM,,inhibition in vivo at 100 mg/kg (Rattus norvegicus [7]): 12.9%
COc1ccc(CN2C(=O)c3cccn3C3(CC(=O)NC3=O)C2=O)cc1OC (configuration not stated),,,inhibition (Rattus norvegicus [9]): inactive
O=C1CC2(C(=O)N1)C(=O)N(Cc1ccc(F)cc1)C(=O)c1cccn12 (configuration not stated),,58.8%,
O=C1CC2(C(=O)N1)C(=O)N(CCc1ccccc1)C(=O)c1cccn12 (configuration not stated),270 nM,15.3%,
O=C1CC2(C(=O)N1)C(=O)N(Cc1cccc(Br)c1)C(=O)c1cccn12 (configuration not stated),,102%,
O=C(O)CC1C(=O)NC(=O)c2cccn21 (configuration not stated),> 10000 nM,,inhibition in vivo at 100 mg/kg (Rattus norvegicus [7]): 12.5%
